{"data": "Published values pooled from the literature", "target": "Aurora kinase C (AURKC, Homo sapiens, UniProt Q9UQB9)", "One construct used (Q9UQB9 1-309)": "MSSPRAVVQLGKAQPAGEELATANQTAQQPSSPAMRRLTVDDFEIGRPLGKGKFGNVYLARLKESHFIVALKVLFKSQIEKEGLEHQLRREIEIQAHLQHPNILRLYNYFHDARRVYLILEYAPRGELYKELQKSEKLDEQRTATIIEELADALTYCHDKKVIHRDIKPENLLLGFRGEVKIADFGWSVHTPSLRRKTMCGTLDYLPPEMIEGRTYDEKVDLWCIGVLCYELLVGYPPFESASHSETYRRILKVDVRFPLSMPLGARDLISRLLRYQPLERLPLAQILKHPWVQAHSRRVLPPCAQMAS", "note": "Protocols differ between the studies behind these lines."}
{"SMILES": "CC(=O)N1CCC(c2ccc(C(=O)NC3=NCCN3)cc2C(F)(F)F)CC1", "effect on": "cell-free assay", "method": "competition with immobilised ligand", "concentration": "1 µM", "endpoint": "remaining binding", "result": "100%"}
{"SMILES": "CC/C(=N\\NC(=O)NCc1cccc(O)c1)c1ccc(O)c(C)c1O", "effect on": "enzyme activity", "action": "inhibitor", "concentration": "0.1 µM", "endpoint": "inhibition", "result": "2.5%"}
{"SMILES": "CCN(CC)CCNC(=O)c1c(C)[nH]c(/C=C2\\C(=O)Nc3ccc(Cl)cc32)c1C", "effect on": "enzyme activity", "action": "inhibitor", "concentration": "0.5 µM", "endpoint": "remaining activity", "result": "74.7%"}
{"SMILES": "Cc1cnc(NC2CCOCC2)nc1-n1cnc(C(=O)NC(CN)c2cc(F)cc(Cl)c2)c1 (centres unmarked)", "effect on": "enzyme activity", "action": "inhibitor", "method": "radiometric", "concentration": "1 µM", "endpoint": "remaining activity", "result": "67%"}
{"SMILES": "COc1cc2ncnc(Nc3ccc(Oc4ccccc4)c(C)c3C)c2cc1OC", "effect on": "enzyme activity", "action": "inhibitor", "concentration": "1 µM", "endpoint": "inhibition", "result": "5%"}
{"SMILES": "CCN(CC)c1ccc(C2=NNC(=O)CC2C)cc1[N+](=O)[O-] (centres unmarked)", "effect on": "enzyme activity", "action": "inhibitor", "concentration": "10 µM", "endpoint": "remaining activity", "result": "122%"}
{"SMILES": "CC(C)(O)[C@H]1CC[C@H](Nc2ccc3ncc(-c4cccc(C(F)(F)F)c4)n3n2)CC1", "effect on": "enzyme activity", "action": "inhibitor", "concentration": "1 µM", "endpoint": "remaining activity", "result": "88.5%"}
{"SMILES": "O=C1NC(=O)c2cc(Nc3ccc(F)cc3)c(Nc3ccc(F)cc3)cc21", "effect on": "cell-free assay", "concentration": "0.5 µM", "endpoint": "remaining signal", "result": "90.8%"}
{"SMILES": "O=C(NS(=O)(=O)c1ccc(NCC2CCOCC2)c([N+](=O)[O-])c1)c1ccc(N2CCN(Cc3ccc(C(F)(F)F)cc3-c3ccc(Cl)cc3)CC2)cc1Oc1cnc2[nH]ccc2c1", "effect on": "cell-free assay", "method": "competition with immobilised ligand", "concentration": "1 µM", "endpoint": "remaining binding", "result": "97%"}
{"SMILES": "COc1cc2nccc(Oc3ccc(NC(=O)c4c5n(n(-c6ccc(F)cc6)c4=O)CCCC5)cc3)c2cc1OC", "effect on": "enzyme activity", "action": "inhibitor", "concentration": "0.1 µM", "endpoint": "inhibition", "result": "24%"}
{"SMILES": "O=c1c2ccccc2[nH]c(=S)n1CCN1CCC(=C(c2ccc(F)cc2)c2ccc(F)cc2)CC1", "effect on": "enzyme activity", "action": "inhibitor", "concentration": "0.5 µM", "endpoint": "remaining activity", "result": "99.4%"}
{"SMILES": "CCC(=O)N[C@@H]1CC[C@H](C(=O)N(C)c2ccc(-c3nc4ccccc4o3)cc2)C1", "effect on": "cell-free assay", "method": "competition with immobilised ligand", "concentration": "1 µM", "endpoint": "remaining binding", "result": "100%"}
{"SMILES": "Cc1ccc(C(=O)NCc2ccsc2)cc1C#Cc1cn(C(C)C)c2ncnc(N)c12", "effect on": "enzyme activity", "action": "inhibitor", "concentration": "1 µM", "endpoint": "activity vs control", "result": "81%"}
{"SMILES": "CC(C)(C)c1nc(-c2cccc(NS(=O)(=O)c3c(F)cccc3F)c2F)c(-c2ccnc(N)n2)s1", "effect on": "enzyme activity", "action": "inhibitor", "method": "radiometric", "concentration": "1 µM", "endpoint": "remaining activity", "result": "92%"}
{"SMILES": "O=C(O)[C@H]1[C@H](Cn2nnc3ccccc3c2=O)CC[C@@H]1C(=O)c1ccc(OCCC2CCOCC2)cc1", "effect on": "cell-free assay", "method": "competition with immobilised ligand", "concentration": "1 µM", "endpoint": "remaining binding", "result": "79%"}
{"SMILES": "O=C(Nc1cnn(-c2csc(C(=O)NC3COC3)c2)c1)Nc1c(F)cccc1Cl", "effect on": "enzyme activity", "action": "inhibitor", "concentration": "5 µM", "endpoint": "remaining activity", "result": "58.5%"}
{"SMILES": "CN(C)C(=O)Cn1cc(-c2nc([C@@](C)(c3ccc(-c4cnc(N)nc4)cc3)C3CC3)no2)cn1", "effect on": "cell-free assay", "method": "competition with immobilised ligand", "concentration": "1 µM", "endpoint": "remaining binding", "result": "100%"}
{"SMILES": "CNc1cccc2cc(C(=O)Nc3ccc(C(=O)O)cc3)c(=O)[nH]c12", "effect on": "enzyme activity", "action": "inhibitor", "concentration": "10 µM", "endpoint": "inhibition", "result": "-7.3%"}
{"SMILES": "CC(C)CC(=O)N1CCc2nc(-c3ccc(Br)cc3)nc(N(C)Cc3ccccc3)c2C1", "effect on": "cell-free assay", "method": "competition with immobilised ligand", "concentration": "0.1 µM", "endpoint": "remaining binding", "result": "100%"}
{"SMILES": "O=C1Nc2ccc(Cl)cc2C1=Cc1cc(Cl)c(O)c(Cl)c1", "effect on": "cell-free assay", "concentration": "0.5 µM", "endpoint": "remaining signal", "result": "78.6%"}
